This note sets out measurements from ChEMBL document CHEMBL1129623, “Effects of multidrug resistance (MDR1) P-glycoprotein expression levels and coordination metal on the cytotoxic potency of multidentate (N4O2) (ethylenediamine)bis[propyl(R-benzylimino)]metal(III) cations” (1996).

Calls of active or inactive are those of the source. The rule behind the calls is not given here.

The test system of assay [1] is KB 3-1. As to the kind of experiment: Compound was tested for dependency on R-ENBPI In(III) complexs in human drug sensitive (KB-3-1)cells. It is filed as functional. In short, it runs like this:
(§1)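 KB-3-1 cells were plated at 5000/well in 5% FBS medium and allowed 4 h to recover. Complexes were added in triplicate at concentrations up to 100 μM, then incubated 72 h at 37 °C, 5% CO2. Cells were TCA-fixed and stained with SRB, read at 490–450 nm, and expressed as % of vehicle control. A sigmoid fit with Smin constrained to zero gave LC50 and fit dependencies.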

The subject of assay [2] is KB 3-1. As to the kind of experiment: Compound was tested for dependency on R-ENBPI Ga(III) complexs in human drug sensitive (KB-3-1)cells. It is filed as functional. In short, it runs like this: as §1
Assay [3] deals with KB 3-1. As to the kind of experiment: (§2) Compound was tested for dependency on R-ENBPI Fe(III) complex in human drug sensitive (KB-3-1)cells. The following applies: read-out: LC50 (the source's name). It is filed as functional. An outline of the steps: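 Parameter dependency from the sigmoid fit S={(Smax−Smin)/[1+(C/LC50)^γ]}+Smin of KB-3-1 SRB survival data: 72 h exposure, triplicate wells, up to 100 μM, Smin constrained to zero. It is used to judge overparameterization of the fitted curve.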

The test system of assay [4] is KB. Put plainly: Compound was tested for cytotoxic lethal concentration on R-ENBPI Al(III) complex in multi drug resistant (KB-8-5)cells. To be noted: Homo sapiens, read-out: LC50 (the source's name). It is filed as functional. In short, it runs like this: (§3)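 KB-8-5 cells are colchicine-selected and express modest MDR1 P-glycoprotein. They were kept in drug-free medium for 96 h, then plated at 5000/well in 5% FBS medium and allowed 4 h recovery. Complex was added in triplicate up to 100 μM, with 72 h at 37 °C, 5% CO2. Read-out was SRB staining after TCA fixation, A490–450. LC50 came from a sigmoid fit (Smin=0) of survival relative to vehicle. Values ≥100 μM were not fitted.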

Assay [5] deals with KB. Put plainly: Compound was tested for cytotoxic lethal concentration on R-ENBPI Ga(III) complex in multi drug resistant (KB-8-5)cells. It is filed as functional. To be noted: Homo sapiens, read-out: LC50 (the source's name). An outline of the steps:
as §3

Assay [6] deals with KB 3-1. As to the kind of experiment: Compound was tested for cytotoxic lethal concentration on R-ENBPI Al(III) complexs in human drug sensitive (KB-3-1)cells. It is filed as functional. To be noted: read-out: LC50 (the source's name). In short, it runs like this:
(§4)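 Parental KB-3-1 human epidermal carcinoma cells, no immunodetectable P-glycoprotein, 5000/well in 5% FBS medium, 4 h recovery. Complex was added in triplicate wells up to 100 μM, 72 h at 37 °C, 5% CO2. Cells were TCA-fixed and stained with 0.4% SRB, dye dissolved in 10 mM Tris, A490–450. LC50 was from a sigmoid fit of survival versus vehicle control, Smin constrained to zero.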

The test system of assay [7] is KB 3-1. Put plainly: Compound was tested for dependency on R-ENBPI Al(III) complexs in human drug sensitive (KB-3-1)cells. It is filed as functional. In short, it runs like this: as §1
Assay [8] relates to KB. Put plainly: Compound was tested for coefficient of variation percent on R-ENBPI Fe(III) complex in multi drug resistant (KB-8-5) cells; NA=not applicable. It is filed as functional, cell-based. The following applies: Homo sapiens. An outline of the steps:
(§5)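 KB-8-5 multidrug-resistant cells were kept drug-free for 96 h, then plated at 5000/well in 5% FBS medium and allowed 4 h to recover. Complexes were added in triplicate up to 100 μM for 72 h at 37 °C. Survival was read by SRB staining (490–450 nm) relative to vehicle. LC50 came from a sigmoid fit with Smin fixed at zero, giving CV% and dependency statistics.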

The subject of assay [9] is KB. Put plainly: Compound was tested for dependency on R-ENBPI Ga(III) complex in […] (KB-8-5) cells. It is filed as functional. An outline of the steps:
as §5

Assay [10] deals with KB 3-1. As to the kind of experiment: Compound was tested for cytotoxic lethal concentration on R-ENBPI In(III) complexs in human drug sensitive (KB-3-1)cells. parentheses value indicates SEM. It is filed as functional. The following applies: read-out: LC50 (the source's name). An outline of the steps:
as §4

The test system of assay [11] is KB. As to the kind of experiment: Compound was tested for cytotoxic lethal concentration on R-ENBPI Fe(III) complex in multi drug resistant (KB-8-5)cells. To be noted: Homo sapiens, read-out: LC50 (the source's name). It is filed as functional. An outline of the steps:
as §3

Assay [12] concerns KB 3-1. Put plainly: Compound was tested for cytotoxic lethal concentration on R-ENBPI […] complexs in human drug sensitive (KB-3-1)cells parentheses value indicates SEM. It is filed as functional. To be noted: read-out: LC50 (the source's name). An outline of the steps: as §4
In assay [13] the test system is KB. Put plainly: Compound was tested for dependency on R-ENBPI Fe(III) complex in multi drug resistant (KB-8-5) cells; NA=not applicable. It is filed as functional, cell-based. To be noted: Homo sapiens. In short, it runs like this: as §5
Assay [14] deals with KB. As to the kind of experiment: Compound was tested for dependency on R-ENBPI In(III) complex in multi drug resistant (KB-8-5)cells. It is filed as functional, Homo sapiens. An outline of the steps: as §5
Assay [15] relates to KB 3-1. The assay is described as §2. It is filed as functional. In short, it runs like this:
as §1

For assay [16], the system named is KB. As to the kind of experiment: Compound was tested for cytotoxic lethal concentration on R-ENBPI In(III) complex in multi drug resistant (KB-8-5)cells. The following applies: Homo sapiens, read-out: LC50 (the source's name). It is filed as functional. In short, it runs like this:
as §3

The test system of assay [17] is KB. As to the kind of experiment: Compound was tested for dependency on R-ENBPI Al(III) complex in multi drug resistant (KB-8-5)cells. It is filed as functional, Homo sapiens. An outline of the steps: as §5
The subject of assay [18] is KB. As to the kind of experiment: Compound was tested for dependency on R-ENBPI Ga(III) complex in […] (KB-8-5) cells; NA=not applicable. It is filed as functional, cell-based. An outline of the steps:
as §5

Assay [19] has as its system KB. Put plainly: Compound was tested for coefficient of variation percent on R-ENBPI Ga(III) complex in multi drug resistant (KB-8-5) cells; NA=not applicable. It is filed as functional, cell-based. The following applies: Homo sapiens. An outline of the steps:
as §5

The test system of assay [20] is KB. Put plainly: Compound was tested for dependency on R-ENBPI Al(III) complex in multi drug resistant (KB-8-5) cells; NA=not applicable. It is filed as functional, cell-based. To be noted: Homo sapiens. In short, it runs like this: as §5
Assay [21] relates to KB 3-1. Put plainly: Compound was tested for cytotoxic lethal concentration on R-ENBPI […] complexs in human drug sensitive (KB-3-1)cells. parentheses value indicates SEM. It is filed as functional. To be noted: read-out: LC50 (the source's name). In short, it runs like this: as §4
In assay [22] the test system is KB. Put plainly: Compound was tested for coefficient of variation percent on R-ENBPI Al(III) complex in multi drug resistant (KB-8-5) cells; NA=not applicable. It is filed as functional, cell-based. To be noted: Homo sapiens. In short, it runs like this: as §5
The test system of assay [23] is KB 3-1. Put plainly: Compound was tested for cytotoxic lethal concentration on R-ENBPI Al(III) complexs in human drug sensitive (KB-3-1)cells. parentheses value indicates SEM. It is filed as functional. The following applies: read-out: LC50 (the source's name). An outline of the steps:
as §4

The test system of assay [24] is KB. As to the kind of experiment: Compound was tested for cytotoxic lethal concentration on R-ENBPI Ga(III) complex in multi drug resistant (KB-8-5) cells; NA=not applicable. It is filed as functional, cell-based. The following applies: Homo sapiens. An outline of the steps: as §3
Assay [25] relates to KB. As to the kind of experiment: Compound was tested for cytotoxic lethal concentration on R-ENBPI Fe(III) complex in multi drug resistant (KB-8-5) cells; NA=not applicable. It is filed as functional, cell-based. To be noted: Homo sapiens. An outline of the steps: as §3

For the molecule `COc1cccc(/C=N/CCCN2CCN(CCC/N=C/c3cccc(OC)c3O)C2c2cccc(OC)c2O)c1O`, the Dependency in assay [1] is recorded as 0.41; in assay [2], 0.45; in assay [7], 0.46; in assay [9], 0.39; in [14], 0.36; in [15], 0.68. In assay [17], this molecule returned a Dependency of 0.33. Besides, the CC50 in assay [3] was 9 µM; in [4] it was less than 27.5 µM; in assay [5], less than 110 µM; in [6], 11.4 µM; in assay [10], 16.6 µM; in assay [11], greater than 100 µM. Besides, the CC50 is less than 42.6 µM in assay [12] and 24.2 µM in [16]. Further, in [8], the CV result is “inactive”. For the same molecule, the Dependency entry in assay [13] was “inactive”.
For the molecule `COc1cc(O)c(/C=N/CCCN2CCN(CCC/N=C/c3c(O)cc(OC)cc3OC)C2c2c(O)cc(OC)cc2OC)c(OC)c1`, the Dependency in assay [1] is 0.38; in assay [2] it was 0.34; in assay [7], 0.39; in [14], 0.38; in assay [15] it was 0.23. Also, the Dependency result in assay [18], in assay [20] and in [13] was “inactive” in each case. For the same molecule, the CC50 in assay [3] is less than 1.1 µM; in assay [4], greater than 100 µM; in assay [21], 3.7 µM; in assay [23], less than 1400 nM; in [10], 63.8 µM; in assay [16], 61.8 µM. Moreover, the CV entry in [19], in assay [22] and in [8] was “inactive” in each case. In addition, the LC50 entry in assay [24] and in [25] was “inactive” each time.
